Converted amounts (≈) assume the structure as drawn.
Columns and labels:
Assay type in all cases: functional
[1] = system: Mycobacterium tuberculosis; experiment: Antibacterial activity against multidrug-resistant Mycobacterium tuberculosis H37Rv carrying luxAB incubated for 10 days under low oxygen followed by 28 hrs normoxic recovery by low-oxygen-recovery assay
Outline: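 Low-oxygen-recovery assay using low-oxygen-adapted M. tuberculosis H37Rv luxAB, which carries a luciferase reporter, in 7H12 medium in microplate format. Cultures were incubated 10 days under low oxygen, then given 28 h of normoxic recovery before luminescence was read. MIC is the lowest concentration giving at least a 90% luminescence reduction relative to untreated controls.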

[2] = system: Mycobacterium tuberculosis; experiment: Antibacterial activity against multidrug-resistant Mycobacterium tuberculosis H37Rv carrying luxAB at 128 uM incubated for 10 days under low oxygen followed by 28 hrs normoxic recovery by low-oxygen-recovery assay relative to control
[3] = system: Mycobacterium tuberculosis; experiment: Antibacterial activity against kanamycin-resistant Mycobacterium tuberculosis after 7 days by microplate alamar blue assay; conditions: 168 h
Outline: (§1)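 Microplate alamar blue assay in 7H12 medium against M. tuberculosis H37Rv ATCC 27294 and against rifampicin-, isoniazid-, streptomycin- and kanamycin-resistant Mtb strains. Bacteria were incubated with test samples for 7 days, then fluorescence was read. MIC is the lowest concentration giving at least a 90% fluorescence reduction relative to untreated controls.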

[4] = system: Mycobacterium tuberculosis; experiment: Antibacterial activity against streptomycin-resistant Mycobacterium tuberculosis after 7 days by microplate alamar blue assay; conditions: 168 h
[5] = system: Mycobacterium tuberculosis; experiment: Antibacterial activity against rifampicin-resistant Mycobacterium tuberculosis after 7 days by microplate alamar blue assay; conditions: 168 h
[6] = system: Mycobacterium tuberculosis; experiment: Antibacterial activity against isoniazid-resistant Mycobacterium tuberculosis after 7 days by microplate alamar blue assay; conditions: 168 h; outline: as §1
[7] = system: Mycobacterium tuberculosis; experiment: Antibacterial activity against clofazimine-resistant Mycobacterium tuberculosis after 7 days by microplate alamar blue assay; conditions: 168 h

SMILES | MIC [1] [µM] | inhibition at 128 µM [2] [%] | MIC [3] [µM] | MIC [4] [µM] | MIC [5] [µM] | MIC [6] [µM] | MIC [7] [µM]
COc1ccc(Cn2nnc3c(-c4ccco4)ncnc32)cc1 | > 128 | 61 |  |  |  |  | 
COc1ccc(Cn2ncc3c(-c4ccco4)ncnc32)cc1 | > 128 | 60 |  |  |  |  | 
COc1ccc(Cn2ccc3c(-c4ccco4)ncnc32)cc1 | > 128 | 82 | 0.1 (≈ 0.0305 µg/mL) | 0.18 (≈ 0.055 µg/mL) | 0.14 (≈ 0.0427 µg/mL) | 0.13 (≈ 0.0397 µg/mL) | 0.16 (≈ 0.0489 µg/mL)
COc1ccc(Cn2ccc3c(-c4cccs4)ncnc32)cc1 | 60 (≈ 19.3 µg/mL) |  | 0.12 (≈ 0.0386 µg/mL) | 0.26 (≈ 0.0836 µg/mL) | 0.13 (≈ 0.0418 µg/mL) | 0.14 (≈ 0.045 µg/mL) | 0.18 (≈ 0.0579 µg/mL)
COc1ccc(Cn2ccc3c(-c4ccco4)nc(Cl)nc32)cc1 | > 128 | 88 | 0.1 (≈ 0.034 µg/mL) | 0.08 (≈ 0.0272 µg/mL) | 0.1 (≈ 0.034 µg/mL) | 0.12 (≈ 0.0408 µg/mL) | 0.06 (≈ 0.0204 µg/mL)
COc1ccc(Cn2ccc3c(-c4cccs4)nc(Cl)nc32)cc1 | 120 (≈ 42.7 µg/mL) |  | 0.08 (≈ 0.0285 µg/mL) | 0.06 (≈ 0.0214 µg/mL) | 0.14 (≈ 0.0498 µg/mL) | 0.09 (≈ 0.032 µg/mL) | < 0.05
COc1ccc(Cn2ccc3c(-c4ccco4)nc(OC)nc32)cc1 | 87 (≈ 29.2 µg/mL) |  | 0.1 (≈ 0.0335 µg/mL) | 0.09 (≈ 0.0302 µg/mL) | 0.09 (≈ 0.0302 µg/mL) | 0.09 (≈ 0.0302 µg/mL) | 0.07 (≈ 0.0235 µg/mL)
COc1ccc(Cn2cnc3c(-c4ccco4)ncnc32)cc1 | > 128 | 88 |  |  |  |  | 
COc1ccc(Cn2cnc3c(-c4ccco4)nc(Cl)nc32)cc1 | > 128 | 82 | 0.16 (≈ 0.0545 µg/mL) | 0.56 (≈ 0.191 µg/mL) | 0.15 (≈ 0.0511 µg/mL) | 0.15 (≈ 0.0511 µg/mL) | 0.47 (≈ 0.16 µg/mL)
NNC(=O)c1ccncc1 [ISONIAZID] |  |  | 0.39 (≈ 0.0535 µg/mL) | 0.24 (≈ 0.0329 µg/mL) | 0.25 (≈ 0.0343 µg/mL) | > 8 | 
COc1c(N2C[C@@H]3CCCN[C@@H]3C2)c(F)cc2c(=O)c(C(=O)O)cn(C3CC3)c12 [MOXIFLOXACIN] |  |  | 0.34 (≈ 0.136 µg/mL) |  |  | 0.3 (≈ 0.12 µg/mL) | 
O=[N+]([O-])c1cn2c(n1)OC[C@@H](OCc1ccc(OC(F)(F)F)cc1)C2 [PRETOMANID] |  |  | 0.22 (≈ 0.079 µg/mL) | 0.1 (≈ 0.0359 µg/mL) | 0.17 (≈ 0.0611 µg/mL) | 0.07 (≈ 0.0251 µg/mL) | 0.54 (≈ 0.194 µg/mL)
CO[C@H]1/C=C/O[C@@]2(C)Oc3c(C)c(O)c4c(O)c(c(/C=N/N5CCN(C)CC5)c(O)c4c3C2=O)NC(=O)/C(C)=C\C=C\[C@H](C)[C@H](O)[C@@H](C)[C@@H](O)[C@@H](C)[C@H](OC(C)=O)[C@@H]1C [RIFAMPIN] |  |  | 0.02 (≈ 0.0165 µg/mL) | 0.04 (≈ 0.0329 µg/mL) | > 4 | 0.02 (≈ 0.0165 µg/mL) | 0.02 (≈ 0.0165 µg/mL)
CN[C@@H]1[C@H](O[C@H]2[C@H](O[C@H]3[C@H](O)[C@@H](O)[C@H](N=C(N)N)[C@@H](O)[C@@H]3N=C(N)N)O[C@@H](C)[C@]2(O)C=O)O[C@@H](CO)[C@H](O)[C@H]1O [STREPTOMYCIN] |  |  | 0.98 (≈ 0.57 µg/mL) | > 16 | 0.21 (≈ 0.122 µg/mL) | 0.13 (≈ 0.0756 µg/mL) | 0.33 (≈ 0.192 µg/mL)

Reference: ChEMBL document CHEMBL1250546, “Synthesis of non-purine analogs of 6-aryl-9-benzylpurines, and their antimycobacterial activities. Compounds modified in the imidazole ring” (Bioorg Med Chem, 2010)
